Data from ChEMBL document CHEMBL1126753, “1-Carboranyl-3-(2-methylaziridino)-2-propanol. Synthesis, selective uptake by B-16 melanoma, and selective cytotoxicity toward cancer cells” (J Med Chem, 1993).

Key:
B16 [1] = experiment: Boron incorporation into B-16 […] tumor cell after 24 hours; format: functional
Method in brief: (§1)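 Cells grown to confluence in 150-mm dishes (about 5.0 × 10⁶ cells/dish), then exposed to carrier (1.5 ppm carborane or 200 ppm BPA-HCl) in Eagle-MEM with 10% FCS at 37 °C. Cells were washed thrice in Ca-Mg-free PBS, scraped, digested in HClO₄–H₂O₂ for 1 h at 75 °C, and filtered. Boron was measured by ICP-AES, untreated-dish boron subtracted, and reported as μg/10⁶ cells; two replicates, SD.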

B16 [2] = experiment: Boron incorporation into B-16 […] tumor cell after 2 hours; format: functional; method in brief: as §1
IMR-32 = experiment: (§2) Inhibition of growth of IMR 32 human tumor cell line; format: functional, cell-based
Method in brief: (§3)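 1 × 10⁶ cells per 60-mm dish in Eagle-MEM plus 10% FCS, treated with 1, 2.5, 5, 10, 25, 50 or 100 ppm compound (DMSO vehicle) for 3 days at 37 °C in CO₂. Cells were washed with PBS, trypsinized and counted; the count is a percentage of untreated control, and IC50 is the concentration giving 50% of control cell number.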

Tumor cell line = experiment: as §2; format: functional, cell-based; method in brief: as §3
TIG-1-20 [3] = experiment: Boron incorporation into TIG-1-20 human fetal lung normal cell line after 2 hours; format: functional; method in brief: as §1
TIG-1-20 [4] = experiment: Boron incorporation into TIG-1-20 human fetal lung normal cell line after 24 hours; format: functional; method in brief: as §1

Structure (SMILES) | Boron incorporation (B16 [1]) [ug/10e6] | Boron incorporation (B16 [2]) | IC50 (IMR-32) [ppm g dm**-3] | IC50 (Tumor cell line) [M mol/dm 3] | Boron incorporation (TIG-1-20 [3]) [ug/10e6] | Boron incorporation (TIG-1-20 [4]) [ug/10e6]
CC1CN1CC(O)CC1CC1 (stereo not given) | 0.26 | 0.25 µg | 8.2e-6 | 0.0000319 | 0.14 | 0.11
NC(Cc1ccc(B(O)O)cc1)C(=O)O (stereo not given) | 0.28 | 0.22 ug/10e6 |  |  | 0.17 | 0.26
